# Experimental data as given in ChEMBL document CHEMBL1131618, “Synthesis, activity, and structure--activity relationship studies of novel cationic lipids for DNA transfer” (1998).
# Tests used:
# [1] = tested on: HeLa; assay: Compound was tested for the impact of polyamine geometry on expression of luciferase in transfected HeLa cells (RLU = luciferase activity in relative light units (RLU)/10 s for 10E3 plated cells); type: functional, Homo sapiens
# Summary of the method: (§1)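 5×10^4 cells plated in DMEM at 37 °C, 5% CO2, and transfected after 24 h at 50/70% confluency in serum-free medium. CMV-luciferase plasmid mixed with cationic lipid in 75 mM NaCl final, four lipid:DNA ratios, added dropwise, triplicates. Serum added to 10% at 2 h, then 44 h more. Lysate supernatant read with 10 s luminometer counting. Value at optimal ratio.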
# [2] = tested on: HeLa; assay: Luciferase activity in human Hela cells; type: functional; summary of the method: as §1
# [3] = tested on: NIH3T3; assay: Compound tested for the impact on expression of luciferase in transfected NIH3T3 cells (RLU = luciferase activity in relative light units (RLU)/10 s for 10E3 plated cells); type: functional, Mus musculus; summary of the method: as §1
# [4] = tested on: NIH3T3; assay: Luciferase activity in mouse fibroblasts NIH3T3 cells.; type: functional; summary of the method: as §1
# [5] = tested on: CV-1; assay: Compound was tested for luciferase activity in Monkey CV1 Cell Lines; type: functional, Cercopithecidae
# Summary of the method: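 CV1 cells (5×10^4) plated in MEM at 37 °C, 5% CO2, and transfected after 24 h at 50/70% confluency in serum-free medium. CMV-luciferase plasmid mixed with lipid in 75 mM NaCl final, four lipid:DNA ratios, triplicates. 10% serum added at 2 h, then 44 h more. Lysates counted 10 s. Value reported at optimal ratio.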
# [6] = tested on: NIH3T3; assay: Compound was tested for the impact of introduction of molecular probe as side chain entity in the linker position on expression of luciferase in transfected NIH3T3 cells (RLU = luciferase activity in relative light units (RLU)/10 s for 10E3 plated cells); type: functional, Mus musculus; summary of the method: as §1
# [7] = tested on: CV1 cells (Cercopithecus aethiops); assay: Compound was tested for the impact of introduction of molecular probe as side chain entity in the linker position on expression of luciferase in transfected CV1 cells (RLU = luciferase activity in relative light units (RLU)/10 s for 10E3 plated c ells)
# [8] = tested on: HeLa; assay: Compound was tested for the impact of linker length on expression of luciferase in transfected HeLa cells (RLU = luciferase activity in relative light units (RLU)/10 s for 10E3 plated cells); type: functional, Homo sapiens; summary of the method: as §1
# [9] = tested on: HeLa; assay: Compound was tested for the impact of introduction of a side chain entity in the linker position on expression of luciferase in transfected HeLa cells (RLU = luciferase activity in relative light units (RLU)/10 s for 10E3 plated cells); type: functional, Homo sapiens; summary of the method: as §1
# [10] = tested on: NIH3T3; assay: Compound was tested for the impact of introduction of a side chain entity in the linker position on expression of luciferase in transfected NIH3T3 cells (RLU = luciferase activity in relative light units (RLU)/10 s for 10E3 plated cells); type: functional, Mus musculus; summary of the method: as §1
# [11] = tested on: HeLa; assay: Compound was tested for the impact of the length of the lipid on expression of luciferase in transfected HeLa cells (RLU = luciferase activity in relative light units (RLU)/10 s for 10E3 plated cells); type: functional, Homo sapiens; summary of the method: as §1
# [12] = tested on: NIH3T3; assay: Compound was tested for the impact of the length of the lipid on expression of luciferase in transfected NIH3T3 cells (RLU = luciferase activity in relative light units (RLU)/10 s for 10E3 plated cells); type: functional, Mus musculus; summary of the method: as §1
SMILES,Luciferase activity [2] [RLU 10s-1],RLU [3],Luciferase activity [4] [RLU 10s-1],further results
CCCCCCCCCCCCCCCCCCN(CCCCCCCCCCCCCCCCCC)C(=O)CNC(=O)CNCCN(CCN)CCN,130000,20000000,20000000,RLU [1]: 130000
CCCCCCCCCCCCCCCCCCN(CCCCCCCCCCCCCCCCCC)C(=O)C(CCCC/N=C(\S)Nc1ccc(-c2c3ccc(=[N+](C)C)cc-3oc3cc(N(C)C)ccc23)c(C(=O)[O-])c1)NC(=O)CNCCCNCCCCNCCCN (stereo not drawn) [CATIONIC LIPID],,,1200000,Luciferase activity [5]: 130000 RLU 10s-1; RLU [6]: 1200000; RLU [7]: 130000
CCCCCCCCCCCCCCCCCCN(CCCCCCCCCCCCCCCCCC)C(=O)CNCCN(CCN)CCN,,1500000,1500000,
CCCCCCCCCCCCCCCCCCN(CCCCCCCCCCCCCCCCCC)C(=O)CNCCCNCCCCNCCCN,2600000,2000000,2000000,RLU [8]: 2600000
CCCCCCCCCCCCCCCCCCN(CCCCCCCCCCCCCCCCCC)C(=O)CNCCCN(CCCN)CCCCN(CCCN)CCCN,,59000000,,
CCCCCCCCCCCCCCCCCCN(CCCCCCCCCCCCCCCCCC)C(=O)C(CCC(=O)O)NC(=O)CNCCCNCCCCNCCCN (stereo not drawn),,,,RLU [9]: 15000000; RLU [10]: 63000000
CCCCCCCCCCCCCCCCCCN(CCCCCCCCCCCCCCCCCC)C(=O)C(CCCCNC(=O)CCCCC1SC[C@@H]2NC(=O)N[C@H]12)NC(=O)CNCCCNCCCCNCCCN (stereo partly drawn),,,,RLU [6]: 5400000; RLU [7]: 160000
CCCCCCCCCCCCCCCCCCN(CCCCCCCCCCCCCCCCCC)C(=O)CNC(=O)CNCCN(CCCN)CCCCN(CCCN)CCCN,580000,,68000000,
CCCCCCCCCCCCCCCCCCN(CCCCCCCCCCCCCCCCCC)C(=O)C(CCCN=C(N)N)NC(=O)CNCCCNCCCCNCCCN (stereo in doubt; form 2),8200000,,11000000,
CCCCCCCCCCCCCCCCCCN(CCCCCCCCCCCCCCCCCC)C(=O)[C@H](CCC(=O)O)NC(=O)CNCCCNCCCCNCCCN,15000000,,63000000,
CCCCCCCCCCCCCCCCCCN(CCCCCCCCCCCCCCCCCC)C(=O)C(CCCCNC(=O)CCCC[C@H]1SC[C@@H]2NC(=O)N[C@@H]21)NC(=O)CNCCCNCCCCNCCCN (stereo partly drawn),,,5400000,Luciferase activity [5]: 160000 RLU 10s-1
CCCCCCCCCCCCCCCCCCN(CCCCCCCCCCCCCCCCCC)C(=O)C(N)CCCN=C(N)N (stereo not drawn),4700,,8700,RLU [9]: 4700; RLU [10]: 8700
CCCCCCCCCCCCCCCCCCN(CCCCCCCCCCCCCCCCCC)C(=O)CCCCCNC(=O)CNCCCNCCCCNCCCN,3500000,,,RLU [8]: 3500000
CCCCCCCCCCCCCCCCCCN(CCCCCCCCCCCCCCCCCC)C(=O)[C@H](CCCCN)NC(=O)CNCCCNCCCCNCCCN,700000,,10000000,
CCCCCCCCCCCCCCCCCCN(CCCCCCCCCCCCCCCCCC)C(=O)C(CCCCNC(=O)OCc1ccccc1Cl)NC(=O)CNCCCNCCCCNCCCN (stereo not drawn),1400000,,30000000,RLU [9]: 1400000; RLU [10]: 30000000
CCCCCCCCCCCCCCCCCCN(CCCCCCCCCCCCCCCCCC)C(=O)CNC(=O)CNCCCNCCCCNCCCN,,54000000,,RLU [9]: 10000000; RLU [8]: 2400000; RLU [1]: 2400000; RLU [11]: 890000; RLU [10]: 200000000; RLU [6]: 26000000; RLU [12]: 44000000; RLU [7]: 7000
